{
  "source": "ChEMBL document CHEMBL3392964",
  "about": "“Design, synthesis, and evaluation of novel imidazo[1,2-a][1,3,5]triazines and their derivatives as focal adhesion kinase inhibitors with antitumor activity” (J Med Chem, 2015)",
  "key": {"[1]": {"biological_target": "Protein-tyrosine kinase 2-beta (Homo sapiens) (UniProt Q14289)", "sequence (Q14289 whole entry, looked up)": "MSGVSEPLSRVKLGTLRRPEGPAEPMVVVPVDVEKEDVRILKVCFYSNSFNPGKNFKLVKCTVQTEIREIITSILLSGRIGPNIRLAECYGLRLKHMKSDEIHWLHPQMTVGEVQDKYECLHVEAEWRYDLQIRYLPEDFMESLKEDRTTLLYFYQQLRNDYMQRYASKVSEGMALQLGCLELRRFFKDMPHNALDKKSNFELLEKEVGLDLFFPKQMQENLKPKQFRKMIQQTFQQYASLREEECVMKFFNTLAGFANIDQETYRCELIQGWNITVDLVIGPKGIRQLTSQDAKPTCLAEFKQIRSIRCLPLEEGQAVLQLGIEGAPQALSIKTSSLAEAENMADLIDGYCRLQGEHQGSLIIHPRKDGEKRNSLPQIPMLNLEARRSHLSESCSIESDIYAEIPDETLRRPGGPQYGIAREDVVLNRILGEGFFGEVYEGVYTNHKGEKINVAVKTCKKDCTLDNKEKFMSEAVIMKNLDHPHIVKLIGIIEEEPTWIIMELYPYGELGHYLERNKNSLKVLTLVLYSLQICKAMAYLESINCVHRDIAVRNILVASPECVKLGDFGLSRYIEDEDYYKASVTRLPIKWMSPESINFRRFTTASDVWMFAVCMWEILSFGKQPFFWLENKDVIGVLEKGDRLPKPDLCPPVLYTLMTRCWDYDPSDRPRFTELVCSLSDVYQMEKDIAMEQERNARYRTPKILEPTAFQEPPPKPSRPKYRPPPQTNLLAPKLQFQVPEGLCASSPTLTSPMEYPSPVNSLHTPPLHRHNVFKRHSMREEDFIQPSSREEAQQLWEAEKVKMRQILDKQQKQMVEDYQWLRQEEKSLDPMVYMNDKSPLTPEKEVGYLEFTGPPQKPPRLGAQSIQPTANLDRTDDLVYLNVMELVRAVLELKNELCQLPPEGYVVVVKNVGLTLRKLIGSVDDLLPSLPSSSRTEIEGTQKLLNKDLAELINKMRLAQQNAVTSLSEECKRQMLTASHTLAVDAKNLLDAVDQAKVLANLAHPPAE", "experiment": "Inhibition of human recombinant Pyk2 using poly[Glu:Tyr] as substrate at 1 uM by [gamma-33P]ATP-based assay", "method_in_brief": "(§1)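 Radioactive kinase assay with [γ33P]ATP and human recombinant kinase, compound tested at 1 μM.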"}, "Focal adhesion kinase 1 [2]": {"biological_target": "T1, Focal adhesion kinase 1 (Homo sapiens, UniProt Q05397)", "T1 sequence (Q05397 2-1052 limits assumed)": "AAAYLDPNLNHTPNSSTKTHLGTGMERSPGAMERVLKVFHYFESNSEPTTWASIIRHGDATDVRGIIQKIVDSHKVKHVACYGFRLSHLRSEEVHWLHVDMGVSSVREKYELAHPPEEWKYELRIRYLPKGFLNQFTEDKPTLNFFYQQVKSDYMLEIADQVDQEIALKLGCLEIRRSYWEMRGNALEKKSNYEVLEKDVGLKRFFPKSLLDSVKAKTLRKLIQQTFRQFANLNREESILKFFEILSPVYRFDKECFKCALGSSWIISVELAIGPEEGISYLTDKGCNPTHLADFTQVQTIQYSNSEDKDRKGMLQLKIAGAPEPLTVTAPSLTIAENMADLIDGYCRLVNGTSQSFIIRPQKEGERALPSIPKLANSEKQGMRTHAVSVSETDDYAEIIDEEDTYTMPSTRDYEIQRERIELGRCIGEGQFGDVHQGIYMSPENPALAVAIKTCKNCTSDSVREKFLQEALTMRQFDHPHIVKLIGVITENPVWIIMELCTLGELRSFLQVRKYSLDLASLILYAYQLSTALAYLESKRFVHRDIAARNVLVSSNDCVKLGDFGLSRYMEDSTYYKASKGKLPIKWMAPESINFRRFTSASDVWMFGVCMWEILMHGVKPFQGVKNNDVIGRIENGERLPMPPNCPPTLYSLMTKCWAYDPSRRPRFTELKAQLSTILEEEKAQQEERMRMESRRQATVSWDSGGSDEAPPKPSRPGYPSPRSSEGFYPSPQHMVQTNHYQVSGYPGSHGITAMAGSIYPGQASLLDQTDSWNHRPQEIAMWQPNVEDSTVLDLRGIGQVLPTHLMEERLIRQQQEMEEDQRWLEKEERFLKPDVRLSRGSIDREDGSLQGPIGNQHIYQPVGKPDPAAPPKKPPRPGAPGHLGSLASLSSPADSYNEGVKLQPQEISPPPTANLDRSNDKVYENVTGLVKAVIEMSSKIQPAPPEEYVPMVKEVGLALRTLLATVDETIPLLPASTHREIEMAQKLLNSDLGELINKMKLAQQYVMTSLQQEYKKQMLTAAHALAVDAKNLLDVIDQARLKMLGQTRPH", "experiment": "Inhibition of FAK phosphorylation at tyrosine 397 in human U87MG cells after 48 hrs by FACEFAK ELISA", "format": "cell-based", "conditions": "U-87MG ATCC", "method_in_brief": "(§2)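 Cells in DMEM with 10% FBS, 3 × 10^3 per well, treated 48 h at 0.1, 1 and 10 μM. Fixed in 4% formaldehyde; antibodies to pTyr397-FAK or total FAK, HRP secondary, read at 450 nm. Crystal violet cell count at 595 nm. Phospho-FAK normalised to total FAK and cell number; fold decrease versus control, triplicate readings, three independent experiments.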"}, "Focal adhesion kinase 1 [3]": {"biological_target": "T1, Focal adhesion kinase 1", "experiment": "Inhibition of FAK phosphorylation at tyrosine 397 in human HCT116 cells after 48 hrs by FACEFAK ELISA", "format": "cell-based", "conditions": "HCT-116", "method_in_brief": "as §2"}, "Focal adhesion kinase 1 [4]": {"biological_target": "T1, Focal adhesion kinase 1", "experiment": "Inhibition of FAK phosphorylation at tyrosine 397 in human MDA-MB-231 cells after 48 hrs by FACEFAK ELISA", "format": "cell-based", "method_in_brief": "as §2"}, "U-87 MG [5]": {"tested_on": "U-87 MG", "experiment": "Induction of apoptosis in human U87MG cells assessed as early apoptotic cells at 3 uM after 24 hrs by Annexin V-PE/7-AAD staining-based FACS analysis (reference value: 0.691%)", "format": "functional, U-87MG ATCC"}, "U-87 MG [6]": {"tested_on": "U-87 MG", "experiment": "Induction of apoptosis in human U87MG cells assessed as late apoptotic cells at 3 uM after 24 hrs by Annexin V-PE/7-AAD staining-based FACS analysis (reference value: 1.59%)", "format": "functional, U-87MG ATCC"}, "HCT-116 [7]": {"tested_on": "HCT-116", "experiment": "Induction of apoptosis in human HCT116 cells assessed as early apoptotic cells at 0.5 uM after 24 hrs by Annexin V-PE/7-AAD staining-based FACS analysis (reference value: 4.68%)", "format": "functional"}, "HCT-116 [8]": {"tested_on": "HCT-116", "experiment": "Induction of apoptosis in human HCT116 cells assessed as viable cells at 0.5 uM after 24 hrs by Annexin V-PE/7-AAD staining-based FACS analysis (reference value: 93.2%)", "format": "functional", "conditions": "HCT-116, 24 h, read-out: Activity"}, "[9]": {"biological_target": "Insulin receptor (Homo sapiens) (UniProt P06213)", "sequence (P06213 28-758 limits assumed)": "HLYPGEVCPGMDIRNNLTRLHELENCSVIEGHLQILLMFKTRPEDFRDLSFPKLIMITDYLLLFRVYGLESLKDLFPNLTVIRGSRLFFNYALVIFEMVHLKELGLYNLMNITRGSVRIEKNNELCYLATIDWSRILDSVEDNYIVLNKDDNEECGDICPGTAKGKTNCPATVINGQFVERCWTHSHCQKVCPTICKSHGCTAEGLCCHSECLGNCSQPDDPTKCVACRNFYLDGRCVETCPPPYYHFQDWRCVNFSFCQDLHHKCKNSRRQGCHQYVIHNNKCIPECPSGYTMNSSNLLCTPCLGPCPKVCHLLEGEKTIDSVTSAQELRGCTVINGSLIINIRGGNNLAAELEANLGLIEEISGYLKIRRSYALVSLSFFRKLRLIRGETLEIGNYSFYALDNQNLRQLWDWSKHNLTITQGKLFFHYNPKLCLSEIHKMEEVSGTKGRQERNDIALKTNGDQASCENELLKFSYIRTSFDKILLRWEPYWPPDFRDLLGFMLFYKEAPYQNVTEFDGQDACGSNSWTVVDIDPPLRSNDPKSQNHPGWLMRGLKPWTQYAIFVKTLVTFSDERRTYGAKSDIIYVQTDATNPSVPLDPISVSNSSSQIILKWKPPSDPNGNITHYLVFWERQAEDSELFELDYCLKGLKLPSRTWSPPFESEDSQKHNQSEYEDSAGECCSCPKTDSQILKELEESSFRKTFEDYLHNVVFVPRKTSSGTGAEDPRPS", "sequence (P06213 763-1382 limits assumed)": "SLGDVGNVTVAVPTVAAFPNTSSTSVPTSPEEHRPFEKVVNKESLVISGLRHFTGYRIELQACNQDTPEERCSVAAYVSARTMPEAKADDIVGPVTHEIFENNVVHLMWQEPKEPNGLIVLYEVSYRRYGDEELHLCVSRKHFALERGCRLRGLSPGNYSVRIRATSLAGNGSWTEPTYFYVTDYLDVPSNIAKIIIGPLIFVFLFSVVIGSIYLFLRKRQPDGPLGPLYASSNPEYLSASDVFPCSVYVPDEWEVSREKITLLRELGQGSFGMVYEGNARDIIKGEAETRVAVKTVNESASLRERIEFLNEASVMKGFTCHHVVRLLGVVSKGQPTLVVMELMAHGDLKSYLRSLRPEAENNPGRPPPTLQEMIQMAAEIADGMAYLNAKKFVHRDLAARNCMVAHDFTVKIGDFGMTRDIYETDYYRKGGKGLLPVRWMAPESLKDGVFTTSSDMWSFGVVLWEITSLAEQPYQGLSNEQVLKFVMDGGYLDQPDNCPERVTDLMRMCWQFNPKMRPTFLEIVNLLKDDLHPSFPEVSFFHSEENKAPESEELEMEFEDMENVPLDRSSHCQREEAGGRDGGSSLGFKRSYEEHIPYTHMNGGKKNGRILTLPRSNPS", "experiment": "Inhibition of human recombinant IR using poly[Glu:Tyr] as substrate at 1 uM by [gamma-33P]ATP-based assay", "method_in_brief": "as §1"}, "[10]": {"experiment": "Cell cycle arrest in human U87MG cells assessed as accumulation at S phase at 3 uM after 24 hrs by propidium iodide staining-based flow cytometry (reference value: 16%)", "format": "functional", "conditions": "U-87MG ATCC", "method_in_brief": "(§3)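 Cells plated at 10^5 per well, left overnight, then exposed 24 h to compound or vehicle; stained 15 min at 37 °C with propidium iodide/Triton buffer; DNA content by flow cytometry, phase distribution fitted by Dean–Jett–Fox; HCT-116 at 0.3–0.5 μM, U87-MG at 0.3–3 μM; significance by unpaired Student's t test; one representative experiment.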"}, "[11]": {"experiment": "Cell cycle arrest in human HCT116 cells assessed as accumulation at G2/M phase at 0.5 uM after 24 hrs by propidium iodide staining-based flow cytometry (reference value: 14.6%)", "format": "functional", "conditions": "HCT-116", "method_in_brief": "as §3"}, "[12]": {"experiment": "Cell cycle arrest in human HCT116 cells at < 0.5 uM after 24 hrs by propidium iodide staining-based flow cytometry", "format": "functional", "conditions": "HCT-116", "method_in_brief": "as §3"}, "U-87MG ATCC": {"tested_on": "U-87MG ATCC", "experiment": "Antiinvasive activity in human U87MG cells after 30 mins by boyden chamber assay", "format": "functional, cell-based"}},
  "note": "Calls of active or inactive are those of the source. The rule behind the calls is not given here.",
  "data": [
    {"smiles": "C=COC(=O)NCc1ccc(Nc2nc(Nc3ccccc3C(=O)NC)n3ccnc3n2)cc1", "values": [
      {"measurement": "inhibition", "setting": "[1]", "result": "inactive"},
      {"measurement": "inhibition", "setting": "Focal adhesion kinase 1 [2]", "result": "Dose-dependent effect"},
      {"measurement": "inhibition", "setting": "Focal adhesion kinase 1 [3]", "result": "Dose-dependent effect"},
      {"measurement": "inhibition", "setting": "Focal adhesion kinase 1 [4]", "result": "Dose-dependent effect"},
      {"measurement": "Activity", "setting": "U-87 MG [5]", "result": 0.756, "unit": "%"},
      {"measurement": "Activity", "setting": "U-87 MG [6]", "result": 0.997, "unit": "%"},
      {"measurement": "Activity", "setting": "HCT-116 [7]", "result": 13.3, "unit": "%"},
      {"measurement": "viability at 0.5 µM", "setting": "HCT-116 [8]", "result": 62.9, "unit": "%"},
      {"measurement": "inhibition", "setting": "[9]", "result": "inactive"},
      {"measurement": "Activity", "setting": "[10]", "result": 5.08, "unit": "%"},
      {"measurement": "Activity", "setting": "[11]", "result": 54.7, "unit": "%"},
      {"measurement": "Activity", "setting": "[12]", "result": "Active"},
      {"measurement": "Activity", "setting": "U-87MG ATCC", "result": "Dose-dependent effect"}
    ]}
  ]
}
